Compound activity (PubChem)
ASAP1 inh – inhibitors of human ASAP1 ArfGAP activity | Q9ULH1 | ASAP1-stimulated ARF1 GTP hydrolysis, GDP FP detection | inhibition, % at 16.5 µM | actives 0.19% (n = 360,000); in the data active = inhibition above about 25%
PLC-beta3 inh – blocks human PLC-beta3 enzyme activity. actives 0.18% (n = 370,000). Q01970. Purified PLC-beta3, fluorogenic substrate, fluorescence. inhibition, % at 12.2 µM; in the data active = inhibition above about 11%
PLC-gamma1 inh – inhibitors of human phospholipase C gamma1; P19174; purified PLC-gamma1, fluorogenic substrate, fluorescence; inhibition, % at 12.2 µM; actives 0.84% (n = 370,000); AID 720700
HGIII-sPLA2 inh – Inhibits HGIII-sPLA2 liposome hydrolysis, primary screen; Q9NZ20; QFRET BODIPY PC-A2 liposome hydrolysis, fluorescence; inhibition, % at 12.2 µM; actives 0.56% (n = 370,000); AID 743126;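 active = inhibition above mean plus 3 SD of compounds lying within the high and low control bounds, cut at about 19% in these data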
ARFGAP1 inh – inhibits rat ARF GTPase activating protein 1 | actives 0.26% (n = 360,000) | Arfgap1-stimulated ARF1 GTP hydrolysis, GDP FP detection | inhibition, % at 16.5 µM | Q62848 | AID 651572;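 active = inhibition above a per-plate limit, mean inhibition of low control wells plus 3 SD, cut at about 25% in these data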
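Material: truncated rat Arfgap1 GAP domain; Incubation: compound-enzyme preincubation 20 min, reaction 120 min, detection 60 min, 25 °C; Read-out: percent inhibition of Arfgap1-stimulated GTP hydrolysis; Technique: FP, GDP Alexa 633 tracer displaced from anti-GDP antibody, 620/688 nm; Controls: No-Arfgap1 wells (100%) versus DMSO full-reaction wells (0%); Replication: single well per compound.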
ARFGAP1 inh conf – rat ARFGAP1 inhibition, confirmed. shares compounds with ARFGAP1 inh. ARFGAP1-stimulated ARF1 GTP hydrolysis, GDP tracer FP. inhibition, % at 16.5 µM. actives 30% (n = 890);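 active = average inhibition over triplicates above the hit cutoff set in the earlier primary screen, cut at about 25% in these data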
PLCg1 ctr – PLC-gamma1 inhibition, counter-screen for PLC-beta3 hits. shares compounds with PLC-gamma1 inh. purified PLC-gamma1, fluorogenic substrate, fluorescence. inhibition, % at 12.3 µM. actives 3.1% (n = 3,300)
PLCbeta3 conf – human PLC-beta3 inhibition, confirmation | shares compounds with PLC-gamma1 inh | purified PLC-beta3, fluorogenic substrate fluorescence | inhibition, % at 12.3 µM | actives 1% (n = 3,300) | AID 743261; in the data active = inhibition above about 11%
sPLA2 confirm – human GIII-sPLA2 inhibition, confirmation | shares compounds with HGIII-sPLA2 inh | recombinant hGIII-sPLA2, BODIPY PC-A2 QFRET fluorescence | inhibition, % at 12.2 µM | actives 34% (n = 2,000);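 active = mean inhibition across triplicates above the hit cutoff set in the earlier primary screen, cut at about 19% in these data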
BODIPY interf – 535nm fluorescence interference, HGIII-sPLA2 counter-screen; shares compounds with HGIII-sPLA2 inh; BODIPY FL product fluorescence interference, QFRET; inhibition, % at 12.2 µM; actives 8.5% (n = 2,000); AID 743282;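 active = average inhibition above the solvent-only control mean plus 3 SD, cut at about 6% in these data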
535nm interf DR – interferes with 535nm fluorescence in dose response counter-screen. shares compounds with HGIII-sPLA2 inh. BODIPY FL product fluorescence interference, cell-free. IC50, µM. 240 tested, under 10 active;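 active = IC50 at or below 10 µM; inactive = IC50 above 10 µM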
A number is an active result; i = inactive; nt = no result shown; ! = a repeat was not active. This is a sample that favours compounds with a hit; in the whole collection about 1.9% have one here. Rule as the data show it, unless noted: active = inhibition above about 9.5%; inactive = the rest.

SMILES | ASAP1 inh | PLC-beta3 inh | PLC-gamma1 inh | HGIII-sPLA2 inh | ARFGAP1 inh | PLCg1 ctr | PLCbeta3 conf | others
Cc1nc2ccccc2n1Cc1ccccc1 | i | i | i | i | i | nt | nt
O=C(NCc1ccc(Cl)cc1)C(=O)NCC(c1ccco1)N1CCOCC1 (stereo not given) | i | i | i | 19.7 | 29.7 | nt | nt | ARFGAP1 inh conf=i;sPLA2 confirm=i;BODIPY interf=i
O=C1[C@@H](CCc2ccccc2)[C@@H]2c3ccccc3C=NN2[C@@H]2c3ccccc3C=NN12 | nt | i | i | i | nt | nt | nt
COc1ccc(N/N=C/c2c(C(=O)O)ccc3ccccc23)cc1 | i | i | i | 19.3 | 26.2 | nt | nt | ARFGAP1 inh conf=31.4;sPLA2 confirm=i;BODIPY interf=i
CCOC(=O)C1CCCN(CCC(=O)Nc2ccccc2C)C1 (stereo not given) | i | i | i | i | 26 | nt | nt | ARFGAP1 inh conf=i
CCc1cc2c(nc1CC)CCCN2S(=O)(=O)c1ccccc1 | i | i | i | i | i | nt | nt
CC(C)(CO)CNC1CCCN(C2Cc3ccccc3C2)C1 (stereo not given) | i | i | i | i | 25 | nt | nt | ARFGAP1 inh conf=i
Cc1cc(C(=O)OCC(=O)c2cccc([N+](=O)[O-])c2)c2ccccc2n1 | i | 14 | i | i | i | i | i
Cn1c(=NC(=O)C2CC2)sc2cccc(F)c21 | i | i | 11 | i | i | i | i
COc1ccc(OCCCC(=O)Nc2ccc(N3CCCCC3)cc2)cc1 | i | i | 10 | i | i | i | i
COc1ccc(C(C(=O)N(C)C2CCCC2)N(Cc2ccc(F)cc2)C(=O)c2csc(N3CCOCC3)n2)cc1OC (stereo not given) | nt | i | i | i | nt | nt | nt
C/C(=N/NC(=O)c1cccs1)c1ccc(NC(=O)COc2ccc(Cl)cc2Cl)cc1 | i | 11.5 | i | i | 38.1 | i | i | ARFGAP1 inh conf=52.6
Cc1cc(=O)[nH]c(SCC(=O)Nc2ccc(C)c(S(=O)(=O)N3CCCCC3)c2)n1 | i | i | 12.2 | i | i | i | i
O=C1c2c(O)ccc(O)c2C(=O)c2c(NCCNCCO)ccc(NCCNCCO)c21 | i | i | i | 34.9 | 25.1! | nt | nt | ARFGAP1 inh conf=56.1;sPLA2 confirm=39.8;BODIPY interf=i;535nm interf DR=i
Cc1ccc(C)c(NC(=S)N2CCN(Cc3ccccc3)CC2)c1 | i | i | i | i | i | nt | nt
O=C1c2ccccc2C(=O)N1CCCc1c[nH]c2ccc(Cl)cc12 | i | i | i | i | 32.9 | nt | nt | ARFGAP1 inh conf=i
COc1ccc(C(=O)NCC2CCN(C(=O)C(=O)c3cc4ccccc4o3)CC2)cc1 | i | i | i | i | i | nt | nt
C=CCNC(=O)CN1CCC(c2nc3cc(C)c(C)cc3[nH]2)CC1 | i | i | 12 | i | i | i | i
Cc1ccc(C(NC(=O)c2ccccc2)C(Cl)Cl)cc1 (stereo not given) | i | 10.7 | i | i | i | i | i
CCC(CC)C(=O)Nc1c2c(nn1-c1ccc(OC)cc1)CS(=O)C2 (stereo not given) | i | i | 11.9 | i | i | i | i
O=C(NNC(=S)NC(=O)C12CC3CC(CC(C3)C1)C2)c1ccncc1 | i | i | i | 23.9 | 37.5 | nt | nt | ARFGAP1 inh conf=i;sPLA2 confirm=31.0;BODIPY interf=i;535nm interf DR=i
Cc1ccc(C2=C(O)C(=O)C(c3ccc(C)cc3)=C(O)C2=O)cc1 | i | i | i | i | i | nt | nt
C[C@@H]1ON(C)[C@H]2C[C@H]3c4cc(-c5ccc(F)cc5)ccc4CCN3C[C@@H]12 | i | i | i | i | i | nt | nt
CN1Cc2nnn(CC3CCCCC3)c2-c2ccccc2S1(=O)=O | nt | i | i | i | nt | nt | nt
Cc1c(NC(=O)C2CCCN(S(=O)(=O)c3cccc4ccccc34)C2)c(=O)n(-c2ccccc2)n1C (stereo not given) | nt | i | i | i | nt | nt | nt
SMILES | ASAP1 inh | PLC-beta3 inh | PLC-gamma1 inh | HGIII-sPLA2 inh | ARFGAP1 inh | PLCg1 ctr | PLCbeta3 conf | others
O=C(/C=C(\Nc1ccc(Br)c(F)c1)c1ccccc1)c1ccccc1 | i | i | i | i | i | nt | nt
CCOC(=O)c1cc2c(=Cc3ccc(N(C)C)cc3)c3ccccc3n2[n+]1C | i | i | i | 28.0 | 28.6 | nt | nt | ARFGAP1 inh conf=i;sPLA2 confirm=35.0;BODIPY interf=i;535nm interf DR=i
Cc1ccc(CN2CCCCC(NC(=O)c3ccc(COc4ccccc4)cc3)C2=O)cc1 (stereo not given) | nt | i | i | i | nt | nt | nt
COC(=O)C1CN(Cc2ccc(C)cc2)CCS(=O)(=O)N1Cc1cn(Cc2ccccc2)nn1 (stereo not given) | nt | i | i | i | nt | nt | nt
CC(C)CNC(=O)OCc1cn(Cc2cc(F)cc(F)c2)nn1 | nt | i | i | i | nt | nt | nt
COc1ccc(-c2cc(C(=O)Nc3ccc(C)c(C)c3)no2)cc1 | i | i | 12 | i | i | i | i
O=S(=O)(CC1NCc2ccccc21)NCCc1ccccc1 (stereo not given) | nt | i | i | i | nt | nt | nt
Cc1cccc(Oc2nccc(C(F)(F)F)c2C(=O)Nc2ccc(F)cc2F)c1 | i | i | i | i | i | nt | nt
O=C(N/N=C/c1c(F)c(F)c(F)c(F)c1F)c1cc(-c2ccccc2)nc2ccccc12 | i | i | 13.7 | i | i | i | i
COC(=O)[C@]12C[C@H](CC(=O)N3CCCCC3)C(=O)N(Cc3ccccc3)C1=C[C@H](C(C)(C)C)O[C@@H]2C | i | i | i | i | i | nt | nt
NC(=O)c1ccc(NC(=O)CN2C(=O)NC(c3ccccc3)(c3ccccc3)C2=O)cc1 | i | i | 10 | i | i | i | i
COc1ccc([N+](=O)[O-])cc1NC(=O)c1cn(-c2ccc(C)c(C)c2)c(=O)c2ccccc12 | i | i | 11.3 | i | i | i | i
CCOC(=O)[C@]12CCCCC/C=C\1N(Cc1ccc(OC)cc1)C(=O)[C@H]2CC(=O)NCc1cccc(C(F)(F)F)c1 | nt | i | i | i | nt | nt | nt
C#CCNC(=O)C[C@H]1C[C@@]2(C(=O)OC)C(=C[C@H](C(C)C)O[C@@H]2C2CC2)N(CCC2=CCCCC2)C1=O | nt | i | i | i | nt | nt | nt
O=C(CSCC(=O)N1CCOCC1)Nc1nc(-c2ccccc2)cs1 | i | i | i | i | i | nt | nt
COc1ccc(N2CCN(c3nc(=S)n(-c4ccccc4)c(C)c3C(C)=O)CC2)cc1 | i | i | i | i | i | nt | nt
O=C(NCc1ccc(F)cc1)c1cc2c(s1)CCCC2 | i | 15 | 16 | i | i | i | 11
CCCCCCC12C(=Cc3cc(C)ccc31)c1ccccc1C(CC(=O)NCc1ccccc1)N2C(=O)OC (stereo not given) | i | i | i | i | i | nt | nt
CCOC(=O)[C@@]12CN(C(=O)OC(C)(C)C)CC=C1N(Cc1ccc(OC)cc1)C(=O)[C@H]2CC(=O)NCCCOC | nt | i | i | i | nt | nt | nt
CN(C)c1ccc(NC(=O)CSc2nc(N)c(C(=O)Nc3ccc(N(C)C)cc3)s2)cc1 | i | i | i | i | 25 | nt | nt | ARFGAP1 inh conf=i
